In ChEMBL document CHEMBL4052710 (Bioorg Med Chem Lett, 2017):

Experiments:
NCI-H460 [1] = assay: Growth inhibition of human H460 cells incubated for 72 hrs at 1 uM by CCK8 assay; format: functional; details: NCI-H460, 72 h, read-out: GI
Outline: (§1)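 CCK8 viability assay on a panel of human cancer cell lines, with an initial screen at fixed concentrations of 1 µM and 10 µM.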

[2] = target: Vascular endothelial growth factor receptor 2 (Homo sapiens, UniProt P35968); assay: Inhibition of human VEGFR2 at 1 uM by enzymatic radiometric assay
Vascular endothelial growth factor receptor 2, sequence (P35968 whole entry): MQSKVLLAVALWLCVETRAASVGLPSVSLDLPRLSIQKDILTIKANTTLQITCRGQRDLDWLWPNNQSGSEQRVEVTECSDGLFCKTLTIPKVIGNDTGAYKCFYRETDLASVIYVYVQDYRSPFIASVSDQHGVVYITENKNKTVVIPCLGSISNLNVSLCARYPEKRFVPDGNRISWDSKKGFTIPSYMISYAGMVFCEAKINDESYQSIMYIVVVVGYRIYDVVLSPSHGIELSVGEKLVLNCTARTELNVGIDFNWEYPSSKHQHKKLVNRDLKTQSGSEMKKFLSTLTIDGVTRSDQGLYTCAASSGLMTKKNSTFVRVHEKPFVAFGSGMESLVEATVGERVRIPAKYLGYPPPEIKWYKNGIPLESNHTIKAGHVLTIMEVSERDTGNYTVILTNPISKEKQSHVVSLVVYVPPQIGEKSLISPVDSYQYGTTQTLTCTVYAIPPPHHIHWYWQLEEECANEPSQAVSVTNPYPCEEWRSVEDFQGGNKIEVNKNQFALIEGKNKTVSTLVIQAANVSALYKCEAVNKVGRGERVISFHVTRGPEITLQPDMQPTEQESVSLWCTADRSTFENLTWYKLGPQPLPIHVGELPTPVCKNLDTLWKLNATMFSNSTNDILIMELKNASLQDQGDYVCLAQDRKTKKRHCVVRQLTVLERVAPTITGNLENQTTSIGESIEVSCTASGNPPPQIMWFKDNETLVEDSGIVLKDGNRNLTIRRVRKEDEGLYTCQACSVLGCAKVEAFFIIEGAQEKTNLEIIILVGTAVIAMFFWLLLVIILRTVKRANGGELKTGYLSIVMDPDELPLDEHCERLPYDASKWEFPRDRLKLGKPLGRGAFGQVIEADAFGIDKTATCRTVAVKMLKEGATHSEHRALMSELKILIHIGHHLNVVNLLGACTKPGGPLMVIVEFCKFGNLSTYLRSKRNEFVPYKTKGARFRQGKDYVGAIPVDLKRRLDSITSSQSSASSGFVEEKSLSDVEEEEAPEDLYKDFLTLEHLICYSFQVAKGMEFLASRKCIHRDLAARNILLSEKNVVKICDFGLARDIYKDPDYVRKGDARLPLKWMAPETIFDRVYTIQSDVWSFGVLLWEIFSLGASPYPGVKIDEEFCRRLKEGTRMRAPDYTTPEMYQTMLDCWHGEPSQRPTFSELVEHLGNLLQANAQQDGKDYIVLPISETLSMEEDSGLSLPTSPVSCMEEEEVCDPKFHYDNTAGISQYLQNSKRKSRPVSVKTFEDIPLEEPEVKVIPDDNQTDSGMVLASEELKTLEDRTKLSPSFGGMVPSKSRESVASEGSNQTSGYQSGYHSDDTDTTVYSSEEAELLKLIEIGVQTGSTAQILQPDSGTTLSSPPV

SiHa [3] = assay: Growth inhibition of human SiHa cells incubated for 72 hrs at 10 uM by CCK8 assay; format: functional; details: read-out: GI; outline: as §1
OVCAR-5 [4] = assay: Growth inhibition of human OVCAR5 cells incubated for 72 hrs at 10 uM by CCK8 assay; format: functional; details: OVCAR-5, 72 h, read-out: GI; outline: as §1
A549 [5] = assay: Growth inhibition of human A549 cells incubated for 72 hrs at 1 uM by CCK8 assay; format: functional; details: A549, 72 h, read-out: GI; outline: as §1
T47D [6] = assay: Growth inhibition of human T47D cells incubated for 72 hrs at 10 uM by CCK8 assay; format: functional; details: read-out: GI; outline: as §1
T47D [7] = assay: Growth inhibition of human T47D cells incubated for 72 hrs at 1 uM by CCK8 assay; format: functional; details: read-out: GI; outline: as §1
OVCAR-5 [8] = assay: Growth inhibition of human OVCAR5 cells incubated for 72 hrs at 1 uM by CCK8 assay; format: functional; details: OVCAR-5, 72 h, read-out: GI; outline: as §1
NCI-H460 [9] = assay: Growth inhibition of human H460 cells incubated for 72 hrs at 10 uM by CCK8 assay; format: functional; details: NCI-H460, 72 h, read-out: GI; outline: as §1
NCI-H1299 [10] = assay: Growth inhibition of human H1299 cells incubated for 72 hrs at 10 uM by CCK8 assay; format: functional; details: NCI-H1299, 72 h, read-out: GI; outline: as §1
NCI-H1299 [11] = assay: Growth inhibition of human H1299 cells incubated for 72 hrs at 1 uM by CCK8 assay; format: functional; details: NCI-H1299, 72 h, read-out: GI; outline: as §1
[12] = target: CDK4/Cyclin D3 (Homo sapiens) (UniProt P11802+P30281); assay: Inhibition of human CDK4/CyclinD3 at 1 uM by enzymatic radiometric assay; format: protein-complex assay
Outline: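 Kinase panel run through the Eurofins KinaseProfiler, with compound at a fixed 1 µM. Values are means of two independent experiments.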

A549 [13] = assay: Growth inhibition of human A549 cells incubated for 72 hrs at 10 uM by CCK8 assay; format: functional; details: A549, 72 h, read-out: GI; outline: as §1
SiHa [14] = assay: Growth inhibition of human SiHa cells incubated for 72 hrs at 1 uM by CCK8 assay; format: functional; details: read-out: GI; outline: as §1
HeLa [15] = assay: Growth inhibition of human HeLa cells incubated for 72 hrs at 10 uM by CCK8 assay; format: functional; details: read-out: GI; outline: as §1
HeLa [16] = assay: Growth inhibition of human HeLa cells incubated for 72 hrs at 1 uM by CCK8 assay; format: functional; details: read-out: GI; outline: as §1

SMILES | inhibition of growth at 1 µM (NCI-H460 [1]) [%] | inhibition [2] [%] | inhibition of growth at 10 µM (SiHa [3]) [%] | inhibition of growth at 10 µM (OVCAR-5 [4]) [%] | inhibition of growth at 1 µM (A549 [5]) [%] | inhibition of growth at 10 µM (T47D [6]) [%] | inhibition of growth at 1 µM (T47D [7]) [%] | inhibition of growth at 1 µM (OVCAR-5 [8]) [%] | inhibition of growth at 10 µM (NCI-H460 [9]) [%] | inhibition of growth at 10 µM (NCI-H1299 [10]) [%] | inhibition of growth at 1 µM (NCI-H1299 [11]) [%] | inhibition [12] [%] | inhibition of growth at 10 µM (A549 [13]) [%] | inhibition of growth at 1 µM (SiHa [14]) [%] | inhibition of growth at 10 µM (HeLa [15]) [%] | inhibition of growth at 1 µM (HeLa [16]) [%]
CN(C)C(=O)c1cc2cnc(Nc3ccc(NC(=O)C4(C(=O)Nc5cccc(F)c5)CC4)cc3)nc2n1C1CCCC1 | 45.1 | 7 | 107 | 85.6 | 33.2 | -0.4 | -3.2 | 26.3 | 98.8 | 87 | 64.2 | 61 | 91.8 | 29.7 | – | –
CN(C)C(=O)c1cc2cnc(Nc3ccc(NC(=O)C4(C(=O)Nc5ccc(F)cc5)CC4)cn3)nc2n1C1CCCC1 | – | -3 | – | – | – | – | – | – | – | – | – | 85 | – | – | – | –
CN(C)C(=O)c1cc2cnc(Nc3ccc(N)cn3)nc2n1C1CCCC1 | -0.6 | – | 61.5 | 68 | – | 61.1 | 18.8 | 12.3 | 62 | 82.1 | 60.1 | – | – | -21.2 | 68.7 | 3.7
CN(C)C(=O)c1cc2cnc(Nc3ccc(NC(=O)C4(C(=O)Nc5cccc(Br)c5)CC4)cc3)nc2n1C1CCCC1 | – | 6 | 92.5 | 89.6 | 20.2 | 94.6 | 29.1 | 0.04 | – | 77.5 | 46.6 | 72 | 92.2 | 13.9 | – | –
CN(C)C(=O)c1cc2cnc(Nc3ccc(NC(=O)C4(C(=O)Nc5cccc(C(F)(F)F)c5)CC4)cc3)nc2n1C1CCCC1 | – | -10 | – | – | 15.7 | 92.7 | 9.7 | – | – | – | – | 26 | 89.2 | – | – | –
CN(C)C(=O)c1cc2cnc(Nc3ccc(NC(=O)C4(C(=O)Nc5ccc(F)cc5)CC4)cc3F)nc2n1C1CCCC1 | 11.9 | 33 | 44.4 | 33 | – | 67.9 | 6.3 | -0.9 | 53 | 82.6 | 52.3 | 87 | – | 6.6 | 49.5 | 6.2
Cc1cccc(NC(=O)C2(C(=O)Nc3ccc(Nc4ncc5cc(C(=O)N(C)C)n(C6CCCC6)c5n4)cc3)CC2)c1 | – | 5 | – | – | 35.2 | 95.3 | 45.7 | – | – | – | – | 66 | 86.1 | – | – | –
Cc1ccc(NC(=O)C2(C(=O)Nc3ccc(Nc4ncc5cc(C(=O)N(C)C)n(C6CCCC6)c5n4)cc3)CC2)cc1 | – | 9 | 104 | 80.6 | 40.2 | 99.6 | 47.9 | – | – | 84.5 | – | 62 | 90.6 | 37 | – | –
CN(C)C(=O)c1cc2cnc(Nc3ccc(NC(=O)C4(C(=O)Nc5ccc(Br)cc5)CC4)cc3)nc2n1C1CCCC1 | 31.5 | 26 | 98.8 | 87.8 | -6.6 | 94.3 | 21.1 | 13.7 | 96.4 | 76.9 | 27.6 | 48 | 90.3 | 23.2 | – | –
COc1ccc(NC(=O)C2(C(=O)Nc3ccc(Nc4ncc5cc(C(=O)N(C)C)n(C6CCCC6)c5n4)cc3)CC2)cc1 | – | 19 | – | – | 74.4 | 96.1 | 76.4 | – | – | – | – | 77 | 78.5 | – | – | –
CN(C)C(=O)c1cc2cnc(Nc3ccc(NC(=O)C4(C(=O)Nc5ccc(Cl)cc5)CC4)cc3)nc2n1C1CCCC1 | 21.3 | 5 | – | 85.3 | 24.7 | 95 | 22.8 | 8.1 | 95.7 | 88.6 | 52.2 | 65 | 100 | -0.8 | – | –
CN(C)C(=O)c1cc2cnc(Nc3ccc(NC(=O)C4(C(=O)Nc5ccccc5)CC4)cc3)nc2n1C1CCCC1 | 42.4 | 8 | 106 | 77.1 | 75 | 93.9 | 52.8 | 52.1 | 95.9 | 90.5 | 71.2 | 82 | 88.8 | 58 | – | –
CN(C)C(=O)c1cc2cnc(Nc3ccc(NC(=O)C4(C(=O)Nc5cccc(Cl)c5)CC4)cc3)nc2n1C1CCCC1 | 44 | 15 | 97.3 | 88.1 | 8.3 | 92.6 | 39.3 | 15.5 | 101 | 84.1 | 47.9 | 44 | 90.7 | 16.2 | – | –
CN(C)C(=O)c1cc2cnc(Nc3ccc(NC(=O)C4(C(=O)Nc5ccc(C#N)cc5)CC4)cc3)nc2n1C1CCCC1 | – | 21 | – | – | 86.1 | – | – | – | – | – | – | 84 | 95 | – | – | –
CN(C)C(=O)c1cc2cnc(Nc3ccc(NC(=O)C4(C(=O)Nc5cccc(O)c5)CC4)cc3)nc2n1C1CCCC1 | 75.5 | 24 | 75.7 | 86 | – | 83.7 | 80.7 | 58.5 | 94.9 | 78.5 | 77.5 | 94 | – | -19.8 | 96.6 | 57
COC(=O)c1ccc(NC(=O)C2(C(=O)Nc3ccc(Nc4ncc5cc(C(=O)N(C)C)n(C6CCCC6)c5n4)cc3)CC2)cc1 | – | 2 | – | – | 77.1 | – | – | – | – | – | – | 77 | 92 | – | – | –
CN(C)C(=O)c1cc2cnc(Nc3ccc(N4CCN(C(=O)C5(C(=O)Nc6ccc(F)cc6)CC5)CC4)cn3)nc2n1C1CCCC1 | – | -8 | – | – | – | – | – | – | – | – | – | 97 | – | – | – | –
COC(=O)c1cccc(NC(=O)C2(C(=O)Nc3ccc(Nc4ncc5cc(C(=O)N(C)C)n(C6CCCC6)c5n4)cc3)CC2)c1 | – | -7 | – | – | 10.5 | – | – | – | – | – | – | 76 | 91 | – | – | –
CN(C)C(=O)c1cc2cnc(Nc3ccc(NC(=O)C4(C(=O)Nc5cccc(C#N)c5)CC4)cc3)nc2n1C1CCCC1 | – | 29 | – | – | 70.8 | – | – | – | – | – | – | 53 | 73.6 | – | – | –
CN(C)C(=O)c1cc2cnc(Nc3ccc(NC(=O)C4(C(=O)Nc5ccc(C(F)(F)F)cc5)CC4)cc3)nc2n1C1CCCC1 | – | 1 | – | – | -25.3 | 94.9 | 29.6 | – | – | – | – | 32 | 87.9 | – | – | –
COc1cccc(NC(=O)C2(C(=O)Nc3ccc(Nc4ncc5cc(C(=O)N(C)C)n(C6CCCC6)c5n4)cc3)CC2)c1 | – | -2 | – | – | 77.2 | 93.5 | 56.3 | – | – | – | – | 66 | 96 | – | – | –
CN(C)C(=O)c1cc2cnc(Nc3ccc(NC(=O)C4(C(=O)Nc5ccccc5F)CC4)cc3)nc2n1C1CCCC1 | 28.2 | -2 | 103 | 82.6 | 79.1 | 97.8 | 85.2 | 58 | 93.1 | 89.6 | 70.2 | 75 | 88.6 | 63.4 | – | –
